Experimental data: ChEMBL document CHEMBL4619773, “Chemoreactive-Inspired Discovery of Influenza A Virus Dual Inhibitor to Block Hemagglutinin-Mediated Adsorption and Membrane Fusion” (J Med Chem, 2020)
Values after ≈ are worked out from the molar mass of the structure shown. Active and inactive are the calls of the source. No cut-off for these calls is given here.

Tests used:
[1] = system: Influenza A virus; test: Antiviral activity against Influenza A virus (A/Puerto Rico/8/1934(H1N1)) infected in Kunming mouse assessed as mouse survival at 40 ug/day dosed intranasally starting 4 hrs after viral challenge and continued for 7 days and measured on day 14 by plaque assay; assay type: functional
How it was run: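 Groups of 10 female Kunming mice were infected intranasally with PR8 (1000 PFU/mouse) on day 0 and dosed once daily for seven days. Weight and clinical signs were recorded daily. Mice losing more than 25% of pre-infection weight were scored dead and euthanized; survivors were killed on day 14.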

[2] = Elimination half life in mouse at 0.5 mg/kg, iv administered as single dose; assay type: ADME, organism-based; conditions: in vivo, read-out: beta t1/2 (converted)
How it was run: (§1)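 Male Kunming mice (20-25 g) and male Sprague Dawley rats (180-220 g) were fasted 12 h before dosing. Oral dosing was by gavage as a suspension in 0.5% sodium carboxymethyl cellulose; iv dosing was via tail vein in PEG400. Serial plasma samples were taken to 24 h, protein-precipitated with acetonitrile plus N-CH3 internal standard, and quantified by LC-MS/MS (n=3). Bioavailability = AUCoral/AUCiv.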

[3] = Oral bioavailability in mouse at 5 mg/kg administered as single dose; assay type: ADME, organism-based; conditions: in vivo
How it was run: (§2)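 Male Kunming mice (20–25 g) and male SD rats (180–220 g) were fasted 12 h before dosing. Compound was suspended in 0.5% CMC-Na and given by gavage (5 mg/kg mice, 3.5 mg/kg rats), or dissolved in PEG400 and given iv via tail vein (0.5 mg/kg mice, 0.35 mg/kg rats). Plasma was sampled from 5 min to 24 h and analysed by LC-MS/MS (n=3). F = AUCoral/AUCiv.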

[4] = Cumulative drug excretion in mouse urine at 5 mg/kg, po administered as single dose measured after 72 hrs; assay type: ADME, organism-based; conditions: read-out: Drug excretion
How it was run: (§3)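 Single oral (gavage, 0.5% CMC-Na) or iv (tail vein, PEG400) dosing was given to male Kunming mice or Sprague Dawley rats held in metabolic cages. Urine and feces were collected at intervals to 72 h. Feces were dried, ground and homogenized in water (1:9 w/v). Samples were precipitated with acetonitrile containing internal standard and analysed by LC-MS/MS.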

[5] = Half life in rat at 0.35 mg/kg /kg, iv administered as single dose; assay type: ADME, organism-based; conditions: in vivo; how it was run: as §1
[6] = Oral bioavailability in rat at 3.5 mg/kg administered as single dose; assay type: ADME, organism-based; conditions: in vivo; how it was run: as §2
[7] = Cumulative drug excretion in rat urine at 0.35mg/kg, iv administered as single dose measured after 72 hrs; assay type: ADME, organism-based; conditions: read-out: Drug excretion; how it was run: as §3
[8] = system: Influenza A virus; test: Antiviral activity against Influenza A virus (A/Puerto Rico/8/1934(H1N1)) infected in Kunming mouse assessed as decrease in lung TNFalpha level at 5 to 10 mg/kg/day, po starting 4 hrs after viral challenge and continued for 4 days by ELISA; assay type: functional, organism-based
How it was run: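 Four-week-old female Kunming mice received PR8 intranasally (500 PFU/mouse in 40 µL PBS) and were then dosed once daily orally or intranasally. Lungs were collected on day 4, and TNF-α and IL-6 in lung tissue were measured by ELISA.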

[9] = Toxicity in Kunming mouse assessed as effect on creatinine level at 5 to 10 mg/kg/day, po for 7 days; assay type: organism-based; conditions: in vivo, 168 h
How it was run: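 Male Kunming mice (20–25 g) received compound orally at 5 or 10 mg/kg/day, suspended in 0.5% sodium carboxymethyl cellulose, once daily for 7 days; controls received vehicle. Serum was collected under isoflurane 24 h after the last dose. AST, ALT, CR, BUN, LDH, CK and CK-MB were measured with commercial kits.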

[10] = molecular target: Hemagglutinin (Influenza A virus (A/Puerto Rico/8/1934(H1N1))) (UniProt P03452); test: Inhibition of Hemagglutinin in Influenza A virus (A/Puerto Rico/8/1934(H1N1)) assessed as reduction in virus-induced aggregation of chicken erythrocytes at 3.125 to 50 ug/mL incubated for 60 mins by hemagglutination assay
How it was run: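 Hemagglutination inhibition with PR8 virus and chicken RBCs standardized per the WHO manual. Virus was serially diluted 2-fold and 1% cRBCs were added at equal volume. After 60 min at 4 °C, negative wells show a sedimented red button and positive wells stay opaque without sedimentation. Compound was tested at 3.125–50 µg/mL.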

[11] = system: Influenza A virus; test: Antiviral activity against luciferase tagged Influenza A virus H5N1 pseudovirus infected in MDCK cells assessed as reduction in virus infection incubated for 48 hrs by luciferase reporter gene assay; assay type: functional, organism-based
How it was run: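 MDCK cells infected with luciferase-expressing H5N1 HA/NA pseudotyped HIV-based virus were treated with compound under four different treatment regimens. Infection was quantified by firefly luciferase glow assay.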

[12] = molecular target: Hemagglutinin (Influenza A virus (A/Puerto Rico/8/1934(H1N1)), UniProt P03452); test: Binding affinity to Influenza A virus (A/Puerto Rico/8/1934(H1N1)) Hemagglutinin at 1.5625 to 50 uM by SPR assay; conditions: read-out: Kd
How it was run: (§4)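 HA protein was immobilized on CM5 chips. Compound (50, […], 12.5, 6.25, 3.125, 1.5625 µM) was injected for 2 min, followed by a 10-min PBST wash and regeneration with 2 mM NaOH for 30 s. Runs were at 25 °C with 2 µl/s flow, using a blank HA-free reference channel. KD was obtained from kinetic fitting.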

[13] = Binding affinity to Influenza A virus (A/Aichi/2/1968(H3N2)) Hemagglutinin at 1.5625 to 50 uM by SPR assay; how it was run: as §4
[14] = system: Influenza A virus; test: Antiviral activity against wild type Influenza A virus (A/Puerto Rico/8/1934(H1N1)) pseudovirus infected in 293FT cells incubated for 48 hrs by inverted fluorescence microscopy; assay type: functional, organism-based
How it was run: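 GFP-reporter lentiviral pseudoviruses bearing PR8 wild-type or mutant (T30N/E233D/T359A or T359A) HA plus NA were produced in 293FT cells. Pseudovirus was pretreated with 50 µg/ml compound for 1 h at 37 °C before infection. GFP-positive cells were counted by fluorescence microscopy at 48 h p.i.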

Sequence of Hemagglutinin (Influenza A virus (A/Puerto Rico/8/1934(H1N1))) (P03452 whole entry): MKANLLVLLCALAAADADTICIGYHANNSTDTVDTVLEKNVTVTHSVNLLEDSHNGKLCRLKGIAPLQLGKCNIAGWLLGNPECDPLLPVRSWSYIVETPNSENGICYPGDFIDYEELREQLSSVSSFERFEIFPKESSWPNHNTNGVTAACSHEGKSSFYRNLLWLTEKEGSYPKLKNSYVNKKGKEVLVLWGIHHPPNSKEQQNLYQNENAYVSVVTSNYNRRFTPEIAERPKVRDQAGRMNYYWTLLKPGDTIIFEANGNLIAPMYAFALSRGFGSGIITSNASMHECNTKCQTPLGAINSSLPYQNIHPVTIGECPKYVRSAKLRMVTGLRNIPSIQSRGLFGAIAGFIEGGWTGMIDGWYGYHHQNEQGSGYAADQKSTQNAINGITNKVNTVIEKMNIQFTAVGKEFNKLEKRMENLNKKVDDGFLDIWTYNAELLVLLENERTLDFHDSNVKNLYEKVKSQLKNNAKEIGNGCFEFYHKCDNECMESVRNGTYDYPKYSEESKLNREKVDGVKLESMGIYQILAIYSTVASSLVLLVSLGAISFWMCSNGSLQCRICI
Sequence of Hemagglutinin (Influenza A virus (A/Puerto Rico/8/1934(H1N1)), UniProt P03452) (P03452 whole entry): as above

Compound `CC(=O)c1cc(C)c(O)c(Cc2[nH]c3ccccc3c2Cc2c(O)c(C)cc(C(C)=O)c2O)c1O` has a Survival [1] of 100%, a half-life [2] of 3.4 h and a bioavailability [3] of 5.7%. For the same compound, the dose excreted at 72 h [4] was 0.03%, the half-life [5] was 4.8 h and the bioavailability [6] was 1.4%. The dose excreted at 72 h [7] was 0.006%, the Activity [8] was “Active” and the Activity [9] was “Non-Toxic”. The inhibition [10] was “Active”, the Activity [11] was “Dose-dependent effect” and the Kd [12] was 6.3 µM. It also gave a Kd [13] of 7.3 µM and an IC50 [14] of 6 mg/L (≈ 12.7 µM).
